PPC-1+TRAIL kill: compounds killing PPC-1 cancer cells with TRAIL present (potentiator screen, no TRAIL-free arm); cell killing (% activity), % at 4 µM or 5 µM; hit rate 0.41% among 220,000; PPC-1 cells + TRAIL, ATPLite viability luminescence;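 active means cell killing above 50% in the first pass at 4 µM, then a duplicate retest at 5 µM averaging 50% or more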;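 further: plate controls were cells with TRAIL plus DMSO for no effect and medium-only wells lacking cells for full effect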
FLuc inh counter: Photinus pyralis luciferase inhibition counter-screen | ATPLite firefly luciferase biochemical luminescence, 10 min | inhibition, % at 10 µM | hit rate 1.5% among 200,000 | AID 1006;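 active means inhibition above about 50% when tested at 10 µM, limit read from the data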
Target sequence (P08659 whole entry, looked up): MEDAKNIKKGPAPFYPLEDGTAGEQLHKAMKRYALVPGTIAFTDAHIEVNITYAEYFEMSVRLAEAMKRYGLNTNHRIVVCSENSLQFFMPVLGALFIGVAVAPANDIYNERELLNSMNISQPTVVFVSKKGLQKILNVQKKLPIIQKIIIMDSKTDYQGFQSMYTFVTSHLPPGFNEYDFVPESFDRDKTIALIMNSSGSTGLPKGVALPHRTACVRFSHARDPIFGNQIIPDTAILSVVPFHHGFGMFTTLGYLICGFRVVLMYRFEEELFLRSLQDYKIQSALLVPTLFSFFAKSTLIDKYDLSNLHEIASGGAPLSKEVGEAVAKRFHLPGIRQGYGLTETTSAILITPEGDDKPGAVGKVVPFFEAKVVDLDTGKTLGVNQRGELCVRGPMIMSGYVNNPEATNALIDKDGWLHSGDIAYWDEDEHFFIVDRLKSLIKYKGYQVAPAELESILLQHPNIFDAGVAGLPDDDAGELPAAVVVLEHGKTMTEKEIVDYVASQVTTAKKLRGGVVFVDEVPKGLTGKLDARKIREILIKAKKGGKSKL
FLuc stim CS: firefly luciferase counter-screen for stimulation assays; activation factor at 10 µM; P08659; 200,000 tested, under 10 active; ATPlite luciferase biochemical, luminescence, 10 min; 0 = ATP-free wells, 1 = DMSO control;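 active means luciferase activation factor, scaled between plate controls, of at least 2 with compound at 10 µM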
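assay system = Luciferase/luciferin detection reagent, cell-free biochemical luciferase assay | also added = ATP substrate | times = 10 min post-reagent at room temperature | measured by = luminescence from luciferase reaction | measure = luciferase activation, seen as luminescence increase over controls | benchmarks = low control with PBS replacing ATP, high control enzyme plus ATP without compound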
Wee1 stabilizer: blocks degradation of human Wee1 kinase; reporter increase, % at 5 µM; hit rate 1.2% among 220,000; HeLa Luc-Wee1K328M stability, luciferase luminescence; 100% = proteasome inhibitor MG132 effect; P30291;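 active means activation above the mean of all tested compounds plus 3 SD, set per screening run, cut at about 8.8% in these data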;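 further: cells exposed to compound for 20 h before luminescence read; 0% = DMSO alone and 100% = MG132 at 30 µM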
PKD1 inh: inhibitors of human PKD1 kinase. hit rate 0.056% among 200,000. inhibition, % (concentration not given with the values). AID 797. PKD1 kinase fluorescence polarization assay. Q15139; in the data active means inhibition above about 50%
C8 TRAIL sens: sensitizes caspase-8 expressing cells to TRAIL. NB7+C8 cells + TRAIL, ATPlite viability luminescence. inhibition (viability loss, TRAIL sensitization), % at 10 µM. hit rate 1% among 360,000. AID 624354;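 active means compounds causing at least 50% loss of cell viability in the single-dose screen, relative to plate controls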
Wee1 degr conf: human Wee1 degradation inhibition, confirmation. shares compounds with Wee1 stabilizer. AID 1410. activation, % at 5 µM. HeLa Luc-Wee1K328M degradation, luminescence; vehicle 0%, proteasome-blocked wells 100%. hit rate 4% among 1,100; in the data active means activation above about 8.9%
Active calls of the source: *. In the library only some 2.2% were active in any assay of this set; here they are far more common.

CN(Cc1nccn1C)C(=O)CC1C(=O)NCCN1Cc1cccc(Oc2ccccc2)c1 (stereo not given) was read as PPC-1+TRAIL kill -18, FLuc inh counter -7, FLuc stim CS 1.1, Wee1 stabilizer 12*, PKD1 inh 1, C8 TRAIL sens 3 and Wee1 degr conf 1.
CN1CCN(C(=O)c2cc3sc4ccccc4c3s2)CC1 was read as PPC-1+TRAIL kill 4, Wee1 stabilizer 14*, C8 TRAIL sens 32 and Wee1 degr conf 1.
CCOC(=O)[C@H]1[C@H]2COc3ccc(Br)cc3[C@@H]2N2C(=O)CN(Cc3ccc(OC)cc3)C(=O)[C@@]12C was read as C8 TRAIL sens -7.
Screening CC1=C(C(=O)OCC2CCCO2)C(c2ccc(Cl)cc2)NC(=O)N1 (stereo not given) returned PPC-1+TRAIL kill 2, FLuc inh counter -5, FLuc stim CS 1.1, Wee1 stabilizer 12*, PKD1 inh 8, C8 TRAIL sens -24 and Wee1 degr conf 1.
`COc1ccccc1C1c2ccc3ccccc3c2Oc2ncn(CCN(C)C)c(=N)c21` (stereo not given) gave C8 TRAIL sens 45.
Screening COc1ccc(NC(=O)N2CCC(c3nc4ccccc4[nH]3)CC2)cc1 returned PPC-1+TRAIL kill -19, FLuc inh counter 0, FLuc stim CS 1, Wee1 stabilizer 1, PKD1 inh 4 and C8 TRAIL sens -6.
`COc1ccc(CCN(C)C2CCCN(S(=O)(=O)c3ccccc3F)C2)cc1OC` (stereo not given) gave C8 TRAIL sens -3.
For COc1ccc(CC(=O)O/N=C(\N)c2ccccn2)cc1 the results were PPC-1+TRAIL kill -7, Wee1 stabilizer 16*, C8 TRAIL sens -2 and Wee1 degr conf 4.
Screening Cc1ccc(C)c(S(=O)(=O)N2CCN(CC(=O)Nc3sccc3C#N)CC2)c1 returned PPC-1+TRAIL kill 11, FLuc inh counter -8, FLuc stim CS 1.1, Wee1 stabilizer 14*, PKD1 inh -7, C8 TRAIL sens -13 and Wee1 degr conf 2.
CCOC(=O)N1CCN(C(=O)CCCCn2c(=S)[nH]c3ccsc3c2=O)CC1 was read as PPC-1+TRAIL kill 23, FLuc inh counter -2, FLuc stim CS 1, Wee1 stabilizer 13*, PKD1 inh 0, C8 TRAIL sens -2 and Wee1 degr conf 1.
CCN(CC)C(=O)Oc1ccc2c(=O)c(-c3ccc(OC)cc3)coc2c1 was read as PPC-1+TRAIL kill -2, FLuc inh counter 1, FLuc stim CS 1, Wee1 stabilizer 0, PKD1 inh 10 and C8 TRAIL sens 22.
For CCOc1ccc(N2CC(C(=O)N3CCN(C(=O)c4ccco4)CC3)CC2=O)cc1 (stereo not given) the results were C8 TRAIL sens 11.
`O=C(c1ccco1)N1CCN(Cc2cc(=O)c(OCc3ccc(F)cc3)co2)CC1` gave C8 TRAIL sens 0.
For NS(=O)(=O)c1ccc(NC(=O)CSc2nc3ccccc3[nH]2)cc1 the results were PPC-1+TRAIL kill -3, FLuc inh counter -2, FLuc stim CS 1, Wee1 stabilizer 11*, PKD1 inh -7, C8 TRAIL sens -1 and Wee1 degr conf 2.
For C=CS(=O)(=O)c1ccc(Oc2ccc(S(=O)(=O)C=C)cc2)cc1 the results were PPC-1+TRAIL kill 21, FLuc inh counter -2, FLuc stim CS 1, Wee1 stabilizer 15*, PKD1 inh 16, C8 TRAIL sens 11 and Wee1 degr conf 14*.
For O=C(Nc1ccc(Cl)cn1)C1COc2ccccc2O1 (stereo not given) the results were FLuc inh counter 18, FLuc stim CS 0.8, Wee1 stabilizer 19*, PKD1 inh -1, C8 TRAIL sens 11 and Wee1 degr conf 1.
COc1ccc(S(=O)(=O)N2CCOCC2)cc1C(=O)N(C)CCOc1ccc(Cl)cc1 was read as C8 TRAIL sens -2.
Screening Cc1ccc(CSc2nnc(-c3ccncc3)n2C)cc1 returned PPC-1+TRAIL kill 0, FLuc inh counter -10, FLuc stim CS 1.1, Wee1 stabilizer -1, PKD1 inh -5 and C8 TRAIL sens -10.
Screening Cc1cc(O)c(-c2cc(C(=O)Nc3cccnc3)[nH]n2)cc1C returned PPC-1+TRAIL kill 1, Wee1 stabilizer 18*, C8 TRAIL sens 26 and Wee1 degr conf 4.
Screening CC(=O)c1ccc(NC(=S)NCCc2ccc(S(N)(=O)=O)cc2)cc1 returned PPC-1+TRAIL kill 19, FLuc inh counter -2, FLuc stim CS 1, Wee1 stabilizer 27*, PKD1 inh -3, C8 TRAIL sens 12 and Wee1 degr conf 2.
Screening Cc1ccnc(NC(=O)CNC(=O)c2cccs2)c1 returned C8 TRAIL sens 17.
O=C(NCCO)C(F)(F)C(F)(F)C(F)(F)OC(F)(C(=O)NCCO)C(F)(F)F (stereo not given) was read as PPC-1+TRAIL kill 19, FLuc inh counter -5, FLuc stim CS 1.1, Wee1 stabilizer 12*, PKD1 inh -1, C8 TRAIL sens 9 and Wee1 degr conf 0.
O=C(COC(=O)C1C2CC3OC(=O)C1C3C2)Nc1ccc(Cl)cc1 (stereo not given) was read as C8 TRAIL sens 9.
COc1cc(C2C(C(C)=O)=C(O)C(=O)N2c2ccc(Br)cn2)ccc1O (stereo not given) was read as PPC-1+TRAIL kill 2, FLuc inh counter -7, FLuc stim CS 1.1, Wee1 stabilizer 0, PKD1 inh 14 and C8 TRAIL sens 3.
Screening O=C(NCCc1ccccn1)C(F)(F)C(F)(F)C(F)(F)C(F)(F)C(F)(F)C(F)(F)C(F)(F)C(F)F returned PPC-1+TRAIL kill 26, FLuc inh counter 5, FLuc stim CS 0.9, Wee1 stabilizer 0, PKD1 inh 7 and C8 TRAIL sens -11.
For CCOc1cc(/C=C/C(=O)OCC(=O)NCC2CCCO2)cc(Cl)c1OC (stereo not given) the results were C8 TRAIL sens -22.
Screening O=C(Cc1ccccc1)Nc1ccccc1N1CCOCC1 returned PPC-1+TRAIL kill 23, FLuc inh counter -3, FLuc stim CS 1, Wee1 stabilizer 21*, PKD1 inh 9, C8 TRAIL sens 3 and Wee1 degr conf 1.
Screening CNC(=O)c1c(Cl)cnn1-c1ccc(F)cc1 returned PPC-1+TRAIL kill 24, FLuc inh counter 4, FLuc stim CS 1, Wee1 stabilizer 13*, PKD1 inh -2, C8 TRAIL sens 1 and Wee1 degr conf 3.
CC1/C(=N/O)CC(c2ccccc2)NC1c1ccccc1 (stereo not given) was read as PPC-1+TRAIL kill -15, FLuc inh counter -5, FLuc stim CS 1.1, Wee1 stabilizer 3, PKD1 inh -2 and C8 TRAIL sens 0.
Cc1ncoc1C(=O)Nc1ncc([N+](=O)[O-])s1 was read as PPC-1+TRAIL kill 5, FLuc inh counter 19, FLuc stim CS 0.8, Wee1 stabilizer 14*, PKD1 inh 10, C8 TRAIL sens 3 and Wee1 degr conf 8.

Screens from PubChem.
